Measurements taken from ChEMBL document CHEMBL1140344, “New 2-arylpyrazolo[4,3-c]quinoline derivatives as potent and selective human A3 adenosine receptor antagonists” (J Med Chem, 2005).

Assays:
[1] = molecular target: T1, Adenosine receptor A2b (Homo sapiens) (UniProt P29275); experiment: Percent inhibition of human adenosine A2b receptor expressed in CHO cells; format: cell-based; design: concentration or dose not given beside the values; conditions: concentration not given here
T1 sequence (whole entry): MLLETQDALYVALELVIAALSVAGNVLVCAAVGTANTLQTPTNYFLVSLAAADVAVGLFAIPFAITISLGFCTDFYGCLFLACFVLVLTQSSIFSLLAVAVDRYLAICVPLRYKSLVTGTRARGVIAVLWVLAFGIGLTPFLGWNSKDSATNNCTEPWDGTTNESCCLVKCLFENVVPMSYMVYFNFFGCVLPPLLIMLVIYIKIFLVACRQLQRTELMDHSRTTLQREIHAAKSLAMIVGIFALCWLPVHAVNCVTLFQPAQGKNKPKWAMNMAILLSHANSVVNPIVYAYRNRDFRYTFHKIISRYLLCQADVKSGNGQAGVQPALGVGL

Adenosine receptor A2a [2] = molecular target: T2, Adenosine receptor A2a (Homo sapiens, UniProt P29274); experiment: Percent inhibition of [3H]ZM-241385 binding to human adenosine 2Aa receptor expressed in CHO cells; (n=3 - 6); format: cell-based; design: concentration or dose not given beside the values; conditions: concentration not given here
[3] = molecular target: T3, Adenosine receptor A1 (Homo sapiens) (UniProt P30542); experiment: Percent inhibition [3H]DPCPX binding to human adenosine A1 receptor expressed in CHO cells; (n=3 - 6); format: cell-based; design: concentration or dose not given beside the values; conditions: concentration not given here
T3 sequence (whole entry): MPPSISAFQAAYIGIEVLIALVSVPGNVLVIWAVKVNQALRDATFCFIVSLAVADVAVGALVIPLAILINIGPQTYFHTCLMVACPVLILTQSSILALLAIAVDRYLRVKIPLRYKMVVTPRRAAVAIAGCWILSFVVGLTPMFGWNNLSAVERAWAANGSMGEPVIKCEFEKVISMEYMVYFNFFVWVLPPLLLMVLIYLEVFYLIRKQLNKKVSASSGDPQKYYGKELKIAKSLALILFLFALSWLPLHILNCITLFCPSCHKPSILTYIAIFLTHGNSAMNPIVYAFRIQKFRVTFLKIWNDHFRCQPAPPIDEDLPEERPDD

Adenosine receptor A2b = molecular target: T4, Adenosine receptor A2b (Homo sapiens, UniProt P29275); experiment: Inhibition of 100 nM-NECA stimulation of cAMP levels in human adenosine A2b receptor expressing CHO cells; format: cell-based
T4 sequence (P29275 whole entry): T1 sequence (whole entry)
Method in brief: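 CHO cells stably transfected with human A2B receptor, grown in DMEM/F12 with 10% FCS and G418, 37 °C. Cells trypsinised and suspended at 1 × 10⁶ cells/assay in pH 7.4 buffer with 2 IU/ml adenosine deaminase and Ro 20-1724. Preincubated 10 min at 37 °C, then challenged with 100 nM NECA. Stopped with cold 6% TCA. cAMP measured by competitive binding to [³H]cAMP with adrenal binding protein. IC50 from sigmoid nonlinear regression.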

Adenosine receptor A3 [4] = molecular target: T5, Adenosine receptor A3 (Homo sapiens, UniProt P0DMS8); experiment: Inhibition of [3H]MRE3008-F20 binding to human adenosine A3 receptor expressed in CHO cells; (n=3 - 6); format: cell-based
T5 sequence (P0DMS8 whole entry): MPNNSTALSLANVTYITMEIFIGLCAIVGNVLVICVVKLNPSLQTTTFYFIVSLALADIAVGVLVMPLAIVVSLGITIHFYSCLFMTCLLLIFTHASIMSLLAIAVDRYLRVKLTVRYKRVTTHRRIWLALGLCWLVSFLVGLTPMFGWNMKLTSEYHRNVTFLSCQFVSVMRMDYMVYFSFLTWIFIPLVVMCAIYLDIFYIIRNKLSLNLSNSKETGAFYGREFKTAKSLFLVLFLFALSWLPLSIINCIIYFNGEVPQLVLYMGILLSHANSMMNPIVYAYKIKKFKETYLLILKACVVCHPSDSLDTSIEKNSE

Adenosine receptor A2a [5] = molecular target: T2, Adenosine receptor A2a; experiment: Inhibition of [3H]ZM-241385 binding to human adenosine A2a receptor expressed in CHO cells; (n=3 - 6); format: cell-based
Method in brief: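 Membranes from human A2A-transfected CHO cells, pretreated with adenosine deaminase. 50 µg protein incubated 60 min at 4 °C in 50 mM Tris HCl, 10 mM MgCl₂, pH 7.4 with [³H]ZM241385 and 6–8 concentrations of test ligand. Nonspecific binding defined with 1 µM ZM241385. Separated by filtration, counted by scintillation. Ki via Cheng–Prusoff.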

Adenosine receptor A1 = molecular target: T6, Adenosine receptor A1 (Homo sapiens, UniProt P30542); experiment: Inhibition of [3H]DPCPX binding to human adenosine A1 receptor expressed in CHO cells; (n=3 - 6); format: cell-based
T6 sequence (P30542 whole entry): T3 sequence (whole entry)
Method in brief: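 Membranes from human A1-transfected CHO cells, pretreated with adenosine deaminase 3 IU/ml for 30 min at 37 °C. 50 µg protein incubated 120 min at 25 °C in 50 mM Tris HCl pH 7.4 with 1 nM [³H]DPCPX and 6–8 concentrations of test ligand. Nonspecific binding defined with 10 µM CHA. Separated by GF/B filtration, counted by scintillation. Ki via Cheng–Prusoff.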

Adenosine receptor A3 [6] = molecular target: T5, Adenosine receptor A3; experiment: Inhibition of cAMP accumulation in human adenosine A3 receptor assay as inhibition of Cl-IB-MECA; format: functional
[7] = molecular target: T3, Adenosine receptor A1 (Homo sapiens); experiment: Percentage inhibition of [3H]DPCPX binding to human adenosine A1 receptor expressed in CHO cells; (n=3 - 6); format: cell-based; conditions: concentration not given here

T2 sequence (P29274 whole entry): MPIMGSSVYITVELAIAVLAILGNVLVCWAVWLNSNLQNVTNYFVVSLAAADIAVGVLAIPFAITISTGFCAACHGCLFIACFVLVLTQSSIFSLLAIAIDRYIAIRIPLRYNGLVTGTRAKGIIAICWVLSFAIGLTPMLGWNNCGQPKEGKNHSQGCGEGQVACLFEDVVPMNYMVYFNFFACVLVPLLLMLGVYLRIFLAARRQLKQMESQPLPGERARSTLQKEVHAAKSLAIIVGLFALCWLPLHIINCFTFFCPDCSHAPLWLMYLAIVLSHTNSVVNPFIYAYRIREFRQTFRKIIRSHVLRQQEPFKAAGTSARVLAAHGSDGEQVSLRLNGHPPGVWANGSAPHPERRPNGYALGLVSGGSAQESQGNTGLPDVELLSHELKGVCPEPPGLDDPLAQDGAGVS

inhibition [1] [%] | inhibition (Adenosine receptor A2a [2]) [%] | inhibition [3] [%] | IC50 (Adenosine receptor A2b) [nM] | Ki (Adenosine receptor A3 [4]) [nM] | Ki (Adenosine receptor A2a [5]) [nM] | Ki (Adenosine receptor A1) [nM] | Ki (Adenosine receptor A3 [6]) [nM] | inhibition [7] [%] | SMILES
2 | 1 | 3 | – | – | – | – | – | – | Cc1ccc(-n2cc3c(O)nc4ccccc4c3n2)cc1
1 | 3 | 5 | > 1000 | 212 | > 1000 | > 1000 | – | – | c1ccc(-n2cc3cnc4ccccc4c3n2)cc1
11 | 8 | 14 | > 1000 | 220 | > 1000 | > 1000 | – | – | Sc1nc2ccccc2c2nn(-c3ccccc3)cc12
– | – | – | > 1000 | 157 | > 1000 | > 1000 | – | – | CCc1ccc(-n2cc3c(=O)[nH]c4ccccc4c3n2)cc1
8 | 1 | 3 | > 1000 | 44 | > 1000 | > 1000 | – | – | Oc1nc2ccccc2c2nn(-c3ccccc3Cl)cc12
13 | 1 | 12 | – | – | – | – | – | – | CCc1ccc(-n2cc3c(O)nc4ccccc4c3n2)cc1
1 | 1 | 4 | > 1000 | 19 | > 1000 | > 1000 | – | – | Oc1nc2ccccc2c2nn(-c3ccc(Cl)cc3)cc12
10 | 10 | 10 | > 1000 | 27 | > 1000 | > 1000 | – | – | Oc1nc2ccccc2c2nn(-c3ccc(F)cc3)cc12
10 | 5 | 16 | > 1000 | 166 | > 1000 | > 1000 | – | – | COc1nc2ccccc2c2nn(-c3ccccc3)cc12
2 | 1 | 1 | > 1000 | 16 | > 1000 | > 1000 | 42 | – | COc1ccc(-n2cc3c(O)nc4ccccc4c3n2)cc1
1 | 2 | – | > 1000 | 27 | > 1000 | > 1000 | 55 | 5 | Oc1nc2ccccc2c2nn(-c3ccccc3)cc12
– | – | – | > 1000 | – | > 1000 | > 1000 | – | – | Cc1ccc(-n2cc3c(=O)[nH]c4ccccc4c3n2)cc1
1 | 2 | 4 | > 1000 | 125 | > 1000 | > 1000 | – | – | c1ccc(CNc2nc3ccccc3c3nn(-c4ccccc4)cc23)cc1
